Most compounds without a hit are left out; they make up all but 3% or so of the library.
5HT1E ag = 5-HT1E (human) receptor agonism; activation, % at 6 µM; CHO 5-HT1E Ga15 NFAT-bla reporter, FRET; 0% DMSO wells, 100% control agonist wells; AID 574; P28566; hit rate 0.69% among 65,000;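 active = activation above a set limit, the screen-wide mean activation plus 3 SD, cut at about 8.5% in these data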;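 note: 100% = positive control agonist at 1 µM giving full maximal response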
Target sequence (P28566 whole entry, looked up): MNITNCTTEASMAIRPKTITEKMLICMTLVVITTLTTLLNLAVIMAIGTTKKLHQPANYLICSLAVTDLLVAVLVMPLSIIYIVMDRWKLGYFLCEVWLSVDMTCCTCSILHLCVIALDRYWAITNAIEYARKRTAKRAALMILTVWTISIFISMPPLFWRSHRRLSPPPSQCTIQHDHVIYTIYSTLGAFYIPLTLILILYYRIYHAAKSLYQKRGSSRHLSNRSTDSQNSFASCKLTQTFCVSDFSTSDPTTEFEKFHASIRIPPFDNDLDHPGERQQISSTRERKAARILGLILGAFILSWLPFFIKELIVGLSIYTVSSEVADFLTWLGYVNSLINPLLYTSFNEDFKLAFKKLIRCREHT
HTR1A agonist = agonists of human 5-HT1a serotonin receptor. P08908. CHO 5-HT1a Ga15 NFAT-bla reporter, FRET ratio; 0% basal, 100% maximal reference agonist. activation, % at 10 µM. hit rate 0.56% among 65,000. AID 567;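 active = activation above the screen-wide mean activation plus 3 SD, cut at about 19% in these data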;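 note: 0% = DMSO wells and 100% = 5-CT at EC100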
HTR1E antagonist = blocks the human 5-HT1E serotonin receptor; P28566; CHO 5-HT1E Ga15 NFAT-bla reporter, FRET, antagonist; inhibition, % at 6 µM; hit rate 0.99% among 65,000; AID 571;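 active = inhibition above a set limit, the mean inhibition across every tested compound plus 3 SD, cut at about 29% in these data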;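 note: signal is the 460 over 535 nm emission ratio of beta-lactamase substrate; 0% = agonist plus DMSO wells and 100% = wells without agonist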
S1P1 ag-PAM = activates or potentiates agonism at human S1P1 receptor; P21453; S1P1 CRE-bla cells, forskolin, beta-lactamase FRET, potentiator mode; S1P1 agonist co-added at EC20, 2 nM; 100% = saturating reference agonist, 0% = basal; activation, % at 9.5 µM; hit rate 0.57% among 56,000; AID 449;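 active = activation above a cutoff set at the mean activation of all tested compounds plus 3 SD, cut at about 54% in these data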;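 note: forskolin at 4 µM as EC80 and the EC20 agonist is SEW2871; 100% = SEW2871 at its EC100 plus forskolin at EC80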
S1P3 ag = agonists of human S1P3 receptor; Q99500; S1P3 NFAT-BLA reporter cells, agonism, FRET ratio; relative to 1 µM S1P, basal subtracted; activation, % at 4.5 µM; hit rate 0.1% among 60,000; AID 373;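 active = activation above the screen-wide mean plus 3 SD, cut at about 4.5% in these data, passing the limit was not always enough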
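Material: Human S1P3 NFAT-BLA reporter CHO cells | Incubation: Overnight plating, 4 h compound 37 °C, 2 h substrate RT | Signal: FRET β-lactamase substrate fluorescence, excitation 405 nm, 460/535 nm emission ratio, background-subtracted | Compound: 4.5 µM final, single dose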
5-HT1A blocker = 5-HT1a (human) receptor antagonism | AID 612 | CHO 5-HT1a Ga15 NFAT-bla reporter, antagonist mode | P08908 | inhibition, % at 10 µM | hit rate 0.68% among 62,000;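 active = inhibition above the mean of all tested compounds plus 3 SD, cut at about 43% in these data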;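 note: receptor stimulated by 5-CT agonist at 100 nM near EC80; beta-lactamase reporter measured by ratiometric fluorescence of a cleavable substrate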
The depositor's hits bear a star; · = not tested or not shown.

SMILES	5HT1E ag	HTR1A agonist	HTR1E antagonist	S1P1 ag-PAM	S1P3 ag	5-HT1A blocker
N=c1n(Cc2ccccc2)c2ccccc2n1CC(O)c1ccco1 (configuration not stated)	0	-4	0	-1	0	13
CC(=O)Nc1ccccc1Sc1ccccc1	-1	-2	32*	-22	-1	22
CCOC(=O)N1CCN(C(=O)c2ccc(Cn3c(=S)[nH]c4cc5c(cc4c3=O)OCO5)cc2)CC1	-1	6	29*	·	·	-4
O=C(c1ccco1)N1CCN(C(=O)N2c3ccccc3Sc3ccccc32)CC1	-1	-2	74*	15	-2	58*
NC(=O)C1(N2CCCCC2)CCN(S(=O)(=O)c2cc(Cl)ccc2Cl)CC1	2	17	-10	-23	0	0
CCC(C)(C(=O)NC1CCCC1)N(Cc1cccs1)C(C)=O (configuration not stated)	0	-2	6	·	·	16
COc1ccccc1N1CCN(C(=O)CSc2nc(C)c(Cc3ccccc3)c(=O)[nH]2)CC1	20*	2	-3	-15	0	12
CCOc1ccc(C(C)(C)C)cc1S(=O)(=O)N1CC(C)OC(C)C1 (configuration not stated)	0	0	-3	-25	-1	5
CCOc1ccc2nc(SC(C)C(N)=O)[nH]c2c1 (configuration not stated)	0	-1	3	-6	0	-10
Nc1nc(-c2ccccc2)nc(-c2ccccc2O)n1	0	-3	8	20	0	51*
COc1ccccc1N1CCN(CCOc2c(OC)cccc2OC)CC1	30*	2	14	20	-4	·
O=S(=O)(c1ccc2oc3ccc(S(=O)(=O)N4CCCC4)cc3c2c1)N1CCCC1	0	-2	-6	-5	0	-6
CN(C)c1ccnc(NCc2ccccc2)c1C#N	0	20*	10	1	0	10
c1ccc(-c2nnc(-c3ccccn3)nn2)nc1	0	-1	-5	·	·	6
CCCc1cc(C(=O)NC2CCCCC2)no1	0	-1	11	3	0	11
CC(C)(C)NC1=CC(=O)OC12CCCCC2	0	-4	-4	-12	0	-1
Cc1ccc(-c2nnc(SCC(=O)Nc3ccccc3F)o2)cc1	0	-2	-3	-4	0	5
O=C(NC(NC1CCS(=O)(=O)C1)C(=O)c1ccccc1)c1ccc(Cl)cc1 (configuration not stated)	-1	2	5	-1	0	6
O=C1NC(=O)C2(COC3(CCCC3)OC2)S1	-2	-2	5	-1	0	5
CC1CN(C(=O)CN2C(=O)c3ccccc3C2=O)CC(C)O1 (configuration not stated)	0	-1	-2	-13	1	-7
N#Cc1c(-c2cccs2)cc(-c2cccnc2)nc1N	1	3	44*	-16	-1	6
Cc1ccccc1-c1nc(CN2CCC(C(=O)NCCCN3CCOCC3)CC2)c(C)o1	0	2	5	-1	0	0
COC(=O)c1cc(CC(=O)c2ccc(O)cc2O)c(C)o1	0	284*	6	12	0	5
Cc1c(/C=N/n2cnnc2)c2ccccc2n1C	0	1	0	·	-1	7
COc1ccc(N2C(=O)CC(NCc3cccc(F)c3)C2=O)cc1 (configuration not stated)	0	0	-8	·	-1	-28
N#CCSc1nc2cc(C(=O)N3CCC(C(N)=O)CC3)ccc2c2nc3ccccc3n12	-1	-2	53*	-44	1	8
CCOC(=O)c1[nH]c(C)c(C(=O)Nc2cc(Cl)ccc2C)c1C	0	-3	44*	0	-1	32
CCOC(=O)N1CCN(CC(O)c2ccc3cc[nH]c3c2)CC1 (configuration not stated)	-1	1	2	-5	23	2
O=C(NCc1cn2ccsc2n1)c1cccs1	2	2	-1	-5	1	-5
